Experimental data as given in the M2OR odorant receptor database.

Each compound was assayed against T1, OR2C1 (Homo sapiens) (UniProt O95371). Settings: stereoisomer not certain.
T1 sequence (whole entry): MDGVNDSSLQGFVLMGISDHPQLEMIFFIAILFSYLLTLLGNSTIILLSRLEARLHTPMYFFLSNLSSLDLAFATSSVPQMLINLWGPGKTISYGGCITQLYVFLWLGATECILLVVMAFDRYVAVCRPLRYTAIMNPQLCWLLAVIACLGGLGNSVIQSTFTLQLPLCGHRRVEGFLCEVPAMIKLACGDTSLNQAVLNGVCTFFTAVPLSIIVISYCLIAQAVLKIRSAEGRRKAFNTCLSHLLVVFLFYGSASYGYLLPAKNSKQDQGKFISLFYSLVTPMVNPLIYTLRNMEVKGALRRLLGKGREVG
Method in brief: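 Values were gathered from published papers (main text and supplementary material), with extra details requested from the original authors when needed, and checked for typos and inconsistencies. Each receptor–molecule pair is called responsive (active) if the original authors judged the measured signal statistically different from baseline, and non-responsive (inactive) otherwise. Assay methods varied by source, often transient mammalian cell-line luciferase assays. Recorded details include cell line, G-protein, co-transfected protein and tags.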
With CCCCCCO the “odorant receptor agonist call” value was “inactive”. For CC(=O)OCC=C(C)C, the “odorant receptor agonist call” value was “inactive”. With C=CCOC(=O)CCCCCC the “odorant receptor agonist call” value was “inactive”. CCCCCC1=C(C)CCC1=O was tested, and the “odorant receptor agonist call” value was “inactive”. With c1ccccc1 the “odorant receptor agonist call” value was “inactive”. With CCCCCCCCO the “odorant receptor agonist call” value was “inactive”. In the case of CCCCCO, the “odorant receptor agonist call” value is reported as “inactive”. For CCCCCCCCCS, the “odorant receptor agonist call” value was “active”. CCCC(=O)C(C)=O was tested, and the “odorant receptor agonist call” value was “inactive”. In the case of CCC(C(=O)O)c1ccccc1 (stereo not drawn), the “odorant receptor agonist call” value is reported as “inactive”. In the case of O=C(c1ccccc1)c1ccccc1, the “odorant receptor agonist call” value is reported as “inactive”. CC(C)=CCCC(C)CCO (stereo not drawn) was tested, and the “odorant receptor agonist call” value was “inactive”. For CCCCCCCC(C)=O, the “odorant receptor agonist call” value was “inactive”. For CCCCCCCCS, the “odorant receptor agonist call” value was “active”. With CCCCCC=O the “odorant receptor agonist call” value was “inactive”. For CCCCC(=O)CC, the “odorant receptor agonist call” value was “inactive”. CCCCCCCO was tested, and the “odorant receptor agonist call” value was “inactive”. With CCCCCCCCC(=O)O the “odorant receptor agonist call” value was “inactive”. With COc1cc(C(=O)O)ccc1O the “odorant receptor agonist call” value was “inactive”. CCCCCCCCCC(=O)[O-].[H+] was tested, and the “odorant receptor agonist call” value was “inactive”. With CCCCC(=O)O the “odorant receptor agonist call” value was “inactive”. CCCCCCC(C)=O was tested, and the “odorant receptor agonist call” value was “inactive”. With CCCCCOC(=O)CCCCC the “odorant receptor agonist call” value was “inactive”. With CCCCC(C)=O the “odorant receptor agonist call” value was “inactive”. For CCCCCC(=O)CC, the “odorant receptor agonist call” value was “inactive”. For CCC(=O)O, the “odorant receptor agonist call” value was “inactive”. CCOC(=O)C(C)C was tested, and the “odorant receptor agonist call” value was “inactive”. O=C1CCOc2ccccc21 was tested, and the “odorant receptor agonist call” value was “inactive”.
